Activity calls are given as the source filed them. The rule behind the calls is not given here.
Experiments:
[1] = Inhibition of 1,10-phenanthroline-induced HIF1 activation in T47D cells by TK-luciferase assay; format: cell-based; details: Homo sapiens
Procedure, shortened: (§1)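 HIF-1 reporter (pHRE-TK-Luc) assays in transfected PC-3 or T47D cells; HIF-1 induced by hypoxia or by the hypoxia mimetic 1,10-phenanthroline (10 μM); compounds at half-log concentrations; luciferase activity measured; IC50 from experiments in triplicate.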

[2] = Inhibition of 1,10-phenanthroline-induced HIF1 activation in PC3 cells by TK-luciferase assay; format: cell-based; details: Homo sapiens, PC-3; procedure, shortened: as §1
[3] = Inhibition of HIF1 activation in PC3 cells by TK-luciferase assay; format: cell-based; details: Homo sapiens, PC-3; procedure, shortened: as §1
T47D [4] = test: Inhibition of hypoxia induced VEGF protein secretion in human T47D cells at 10 uM after 16 hrs by ELISA; format: functional; parameters: scale not given: the % may be the effect or the level left
Procedure, shortened: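 Exponentially growing T47D cells exposed to hypoxia (1% O2) with compound (10 μM) for 16 hr; secreted VEGF protein in conditioned media by ELISA, normalized to protein in cell lysates (micro BCA).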

[5] = biological target: Hypoxia inducible factors; HIF-1-alpha, HIF-2-alpha (Homo sapiens, UniProt Q16665+Q99814); test: Inhibition of HIF1 activation in human T47D cells by TK-luciferase assay; format: cell-based; procedure, shortened: as §1
T47D [6] = test: Inhibition of 1,10-phenanthroline-induced VEGF protein secretion in human T47D cells at 10 uM after 16 hrs by ELISA; format: functional, cell-based
Procedure, shortened: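 T47D cells stimulated with 1,10-phenanthroline, compound at 10 μM; secreted VEGF in conditioned media by ELISA, normalized to cell-lysate protein.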

[7] = DPPH radical scavenging activity relative to Trolox; format: functional; parameters: concentration or dose not given beside the values
Procedure, shortened: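 Compounds were made up as DMSO stocks and diluted in isopropanol to a final 10 μM. Each was mixed with DPPH in isopropanol at 10 μM or 30 μM DPPH, and absorbance was read at 515 nm. Scavenging was calculated as [1 − OD515(compound)/OD515(control)] × 100, then expressed as a percentage of Trolox activity. One experiment was run in triplicate.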

[8] = Inhibition of luciferase at 30 uM
Procedure, shortened: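 Purified recombinant firefly luciferase (QuantiLum, 46.8 μg mL−1) mixed with compound in passive lysis buffer containing BSA (1 mg mL−1); equal volume of luciferase substrate added, light output read; percentage inhibition relative to DMSO control; concentration-response curves up to 30 μM.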

Structure (SMILES) | IC50 [1] | IC50 [2] | IC50 [3] | Activity (T47D [4]) | IC50 [5] | Activity (T47D [6]) | Activity [7] | inhibition [8]
CCCc1cc(=O)c2c(O)cc3cc(O)cc(OC)c3c2o1 [COMAPARVIN] | 3 µM | > 10 µM | > 10 µM | 27% | 3 µM | inactive | – | –
CCCc1cc(=O)c2c(OC)c3c(OC)cc(O)cc3cc2o1 [NEOCOMANTHERIN] | 1.9 µM | 3.7 µM | 3.2 µM | – | 2.7 µM | inactive | 40% | 48%

From ChEMBL document CHEMBL1141286, “Benzochromenones from the marine crinoid Comantheria rotula inhibit hypoxia-inducible factor-1 (HIF-1) in cell-based reporter assays and differentially suppress the growth of certain tumor cell lines” (J Nat Prod, 2007)
